These results are taken from publication PMC3013634 (FEMS microbiology letters, 2009).

In the experiment the target is T1, sPBP 6 (Escherichia coli, UniProt P08506).
T1 sequence (P08506 28-388 limits assumed): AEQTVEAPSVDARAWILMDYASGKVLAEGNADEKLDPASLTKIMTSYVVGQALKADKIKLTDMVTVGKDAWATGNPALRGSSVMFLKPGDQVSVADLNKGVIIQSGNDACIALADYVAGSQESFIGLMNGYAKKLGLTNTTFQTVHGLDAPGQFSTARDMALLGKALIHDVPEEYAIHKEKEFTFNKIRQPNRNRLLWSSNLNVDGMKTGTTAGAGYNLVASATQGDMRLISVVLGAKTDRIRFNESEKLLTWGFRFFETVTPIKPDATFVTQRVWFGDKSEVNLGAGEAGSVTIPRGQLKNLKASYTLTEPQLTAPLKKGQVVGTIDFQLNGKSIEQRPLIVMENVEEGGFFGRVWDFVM
In words: acylation rate, fluorescent labelling, SDS-PAGE densitometry. The class given is binding. Conditions: covalent; labelled compound; active-site serine acylation; 25-100 μM, 30-120 s. An outline of the steps: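 Enzyme (250 μg) was incubated with BOCILLIN FL at 25, 50 or 100 μM for 30–120 s, then run on 12% SDS-PAGE and fluorescence-scanned (488/526 nm). Pseudo-first-order ka came from bound density relative to saturation, and k2/K from the slope of ka versus concentration.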

Consider `Cc1cc(C)n2c1C=C1C=CC(CCC(=O)Nc3ccc(OCC(=O)N[C@@H]4C(=O)N5[C@@H]4SC(C)(C)[C@@H]5C(=O)[O-])cc3)=[N+]1[B-]2(F)F.[Na+]` [BOCILLIN FL], for which the “k2/K / M^-1 s^-1” value came to 1900 ± 65.5 M⁻¹ s⁻¹.
